{"source": "ChEMBL document CHEMBL1128283", "about": "“Novel modified carboxy terminal fragments of neuropeptide Y with high affinity for Y2-type receptors and potent functional antagonism at a Y1-type receptor” (J Med Chem, 1995)", "key": {"[1]": {"target": "T1, Neuropeptide Y receptor type 2 (Rattus norvegicus, UniProt Q9ERC0)", "T1 sequence (Q9ERC0 whole entry)": "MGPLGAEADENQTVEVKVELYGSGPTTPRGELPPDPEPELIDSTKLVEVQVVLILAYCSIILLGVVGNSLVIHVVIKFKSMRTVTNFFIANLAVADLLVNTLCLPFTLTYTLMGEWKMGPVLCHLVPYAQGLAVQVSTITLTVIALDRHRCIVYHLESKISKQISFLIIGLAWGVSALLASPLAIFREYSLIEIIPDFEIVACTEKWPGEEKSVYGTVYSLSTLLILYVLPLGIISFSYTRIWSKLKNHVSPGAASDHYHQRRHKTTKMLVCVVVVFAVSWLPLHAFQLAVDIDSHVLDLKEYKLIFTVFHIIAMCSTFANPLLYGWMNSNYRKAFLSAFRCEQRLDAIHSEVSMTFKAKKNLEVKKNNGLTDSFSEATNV", "experiment": "50% displacement of specifically bound [3H]NPY2 from rat brain membranes.", "type": "cell membranes, Membrane"}, "HEL [2]": {"test_system": "HEL", "experiment": "(§1) Inhibition of NPY1-induced ([Ca2+]) release in HEL cell was determined at 100 nM", "type": "functional, Homo sapiens", "set-up": "scale not given: the % may be the effect or the level left", "how_it_was_run": "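HEL cells loaded with fura-2 and kept in suspension; calcium read as the 340/380 nm ratio. Peptide tested at 100 nM, added 30 s before NPY. Agonist activity expressed as percent of the response to 100 nM NPY. Inhibition measured against the 5 nM NPY response.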"}, "HEL [3]": {"test_system": "HEL", "experiment": "Inhibition of NPY-induced ([Ca2+]) release in HEL cell was determined", "type": "functional, cell-based", "settings": "Homo sapiens"}, "HEL [4]": {"test_system": "HEL", "experiment": "as §1", "type": "functional", "settings": "Homo sapiens, read-out: ED50 (the source's name)"}}}
{"substance": "H-HYINLIYRLRY-NH2", "values": [{"measurement": "IC50", "setting": "[1]", "value": 12, "unit": "nM"}, {"measurement": "Activity", "setting": "HEL [2]", "value": 100, "unit": "%"}]}
{"substance": "H-INLIYRLRY-NH2 [listing 1 of 2 here]", "values": [{"measurement": "Activity", "setting": "HEL [2]", "value": 33, "unit": "%"}]}
{"substance": "H-INLIYRLRY-NH2 [listing 2 of 2 here]", "values": [{"measurement": "IC50", "setting": "[1]", "value": 37, "unit": "nM"}]}
{"substance": "H-INPIYRLRY-NH2", "values": [{"measurement": "IC50", "setting": "[1]", "value": 174, "unit": "nM"}, {"measurement": "IC50", "setting": "HEL [3]", "value": 9, "unit": "nM"}]}
{"substance": "H-IYRLRY-NH2", "values": [{"measurement": "IC50", "setting": "[1]", "value": 2950, "unit": "nM"}]}
{"substance": "H-LIYRLRY-NH2", "values": [{"measurement": "IC50", "setting": "[1]", "value": 400, "unit": "nM"}]}
{"substance": "H-NLIYRLRY-NH2", "values": [{"measurement": "IC50", "setting": "[1]", "value": 310, "unit": "nM"}]}
{"substance": "H-RHYINLITRQRY-NH2 [listing 1 of 2 here]", "values": [{"measurement": "Activity", "setting": "HEL [2]", "value": 0, "unit": "%"}]}
{"substance": "H-RHYINLITRQRY-NH2 [listing 2 of 2 here]", "values": [{"measurement": "IC50", "setting": "[1]", "value": 1300, "unit": "nM"}]}
{"substance": "H-RHYINLIYRLRY-NH2", "values": [{"measurement": "IC50", "setting": "[1]", "value": 12, "unit": "nM"}, {"measurement": "Activity", "setting": "HEL [2]", "value": 100, "unit": "%"}]}
{"substance": "H-TRQRY-NH2", "values": [{"measurement": "IC50", "setting": "[1]", "value": "> 100000", "unit": "nM"}]}
{"substance": "H-YINLITRLY-NH2", "values": [{"measurement": "IC50", "setting": "[1]", "value": 2100, "unit": "nM"}, {"measurement": "Activity", "setting": "HEL [2]", "value": 0, "unit": "%"}]}
{"substance": "H-YINLITRQRY-NH2", "values": [{"measurement": "IC50", "setting": "[1]", "value": 30000, "unit": "nM"}, {"measurement": "Activity", "setting": "HEL [2]", "value": 0, "unit": "%"}]}
{"substance": "H-YINLIYRLRY-NH2", "values": [{"measurement": "IC50", "setting": "[1]", "value": 8, "unit": "nM"}, {"measurement": "EC50", "setting": "HEL [4]", "value": 8.8, "unit": "nM"}]}
{"substance": "H-YINPIYRLRY-NH2 [listing 1 of 2 here]", "values": [{"measurement": "IC50", "setting": "HEL [3]", "value": 100, "unit": "nM"}]}
{"substance": "H-YINPIYRLRY-NH2 [listing 2 of 2 here]", "values": [{"measurement": "IC50", "setting": "[1]", "value": 44, "unit": "nM"}]}
